Test results: ChEMBL document CHEMBL3399918, “In vitro radical scavenging and cytotoxic activities of novel hybrid selenocarbamates” (Bioorg Med Chem, 2015)

How the values were obtained:
[1] = system: MCF7; assay: Cytotoxicity against human MCF7 cells after 72 hrs by MTT assay; format: functional; settings: MCF7, 72 h; for CC50: read-out: LC50 (the source's name)
In short: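 MCF-7 cells grown in EMEM with 10% foetal calf serum, 2 mM L-glutamine, 100 units/mL penicillin, 100 µg/mL streptomycin. Exposed to five concentrations between 0.01 and 100 μM for 72 h, 37 °C, humidified 5% CO2; MTT read-out. GI50, TGI, LC50 relative to untreated controls; ≥3 independent experiments in quadruplicate.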

[2] = system: HT-29; assay: Cytotoxicity against human HT-29 cells after 72 hrs by MTT assay; format: functional; settings: HT-29, 72 h
In short: (§1)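 CCRF-CEM, HT-29, PC-3 and HTB-54 cells grown in RPMI 1640 with 10% foetal calf serum, 2 mM L-glutamine, penicillin/streptomycin, 10 mM HEPES (pH 7.4). Five concentrations, 0.01–100 μM, 72 h at 37 °C, 5% CO2; MTT read-out. GI50, TGI and LC50 versus untreated controls; at least 3 independent experiments in quadruplicate.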

[3] = system: CCRF-CEM; assay: Cytotoxicity against human CCRF-CEM cells after 72 hrs by MTT assay; format: functional; in short: as §1
[4] = Cytotoxicity against human PC3 cells after 72 hrs by MTT assay; format: functional; settings: PC-3, 72 h; in short: as §1
[5] = Cytotoxicity against human HTB-54 cells after 72 hrs by MTT assay; format: functional; settings: HTB-54, 72 h; for CC50: read-out: LC50 (the source's name); in short: as §1
[6] = Cytotoxicity against human 184B5 cells after 72 hrs by MTT assay; format: cell-based; settings: for GI50 at 72 h: 184B5 cells; for LC50 / TGI: 184b5, 72 h
In short: (§2)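 Non-malignant lines: 184B5 (normal breast) in Hams F-12/DMEM (50:50) with published supplements; BEAS-2B (bronchial epithelium) in Hams F-12/DMEM (50:50) with 10% foetal calf serum, 2 mM L-glutamine, penicillin/streptomycin. Compounds at five concentrations, 0.01–100 μM, 72 h, 37 °C, 5% CO2; MTT read-out. GI50, TGI, LC50 relative to untreated controls; ≥3 independent experiments in quadruplicate.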

[7] = Cytotoxicity against human BEAS2B cells after 72 hrs by MTT assay; format: cell-based, BEAS-2B; settings: for GI50 at 72 h: BEAS2B cells; for LC50 / TGI: beas-2b, 72 h; in short: as §2
[8] = Antioxidant activity assessed as ABTS radical scavenging activity by measuring Trolox equivalent antioxidant capacity after 6 mins; format: physicochemical; settings: 0.1 h
In short: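 ABTS dissolved in deionized water at 1 mg/mL, oxidised to radical cation with potassium persulfate (2.45 mM final), kept overnight at room temperature in dark, then diluted with 50% ethanol to A741 = 0.700 ± 0.02. Compound (1 mg/mL ethanol stock) added 1:10 (0.1 mg/mL); A741 decrease read after 6 min against 50% ethanol blank. Trolox positive control; quadruplicate; TEAC from calibration curve.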

| Structure (SMILES) | GI50 [1] | TGI [1] | CC50 [1] | GI50 [2] | LC50 [2] | TGI [2] | GI50 [3] | LC50 [3] | TGI [3] | GI50 [4] | LC50 (concentration causing 50% net cell kill) [4] | TGI [4] | GI50 [5] | TGI [5] | CC50 [5] | GI50 at 72 h [6] | LC50 [6] | TGI [6] | GI50 at 72 h [7] | LC50 [7] | further results |
| --- | --- | --- | --- | --- | --- | --- | --- | --- | --- | --- | --- | --- | --- | --- | --- | --- | --- | --- | --- | --- | --- |
| O=C(Nc1ccc([Se][Se]c2ccc(NC(=O)Oc3ccc(F)cc3)cc2)cc1)Oc1ccc(F)cc1 | 8 µM | 33.7 µM | 64.3 µM | 18.5 µM | 85.3 µM | 51.9 µM | 8.7 µM | 68.8 µM | 37.6 µM | 4.9 µM | 64.5 µM | 31.3 µM | 26.7 µM | 51.8 µM | 77 µM | 3.7 µM | 47.8 µM | 8.6 µM | 0.7 µM | 61.8 µM | TGI [7]: 23.5 µM |
| N#C[Se]c1ccc(NC(=O)OCC2=Cc3ccccc3S2(=O)=O)cc1 | 8.3 µM | 34.9 µM | 66.1 µM | 26.1 µM | 74.3 µM | 50.2 µM | 3.3 µM | 8.9 µM | 6.1 µM | 6.3 µM | 59.8 µM | 21.3 µM | 6.8 µM | 26.9 µM | 62.7 µM | 5.3 µM | 59.7 µM | 19.2 µM | 7.7 µM | 64.3 µM | TGI [7]: 29 µM; Activity [8]: 1.92 µg/µL |
| CCCOC(=O)Nc1ccc([Se]C#N)cc1 | 8 µM | 34.4 µM | 67.5 µM | 28.4 µM | 75.4 µM | 51.9 µM | 9.3 µM | 68.8 µM | 38.4 µM | 21.1 µM | 73.8 µM | 47.4 µM | 28.9 µM | 51.9 µM | 74.9 µM | 3.7 µM | 50.9 µM | 9.1 µM | 19.2 µM | 73.5 µM | TGI [7]: 46.3 µM; Activity [8]: 6.27 µg/µL |
| N#C[Se]c1ccc(NC(=O)OCc2ccc([N+](=O)[O-])cc2)cc1 | 11.8 µM | 40.7 µM | 69.5 µM | 22.4 µM | 71.9 µM | 47.1 µM | 9.3 µM | 68.8 µM | 38.3 µM | 9 µM | 67.6 µM | 36.5 µM | 22.9 µM | 47.6 µM | 72.4 µM | 6 µM | 58.5 µM | 18 µM | 7.7 µM | 65.8 µM | TGI [7]: 32.8 µM; Activity [8]: 9.66 µg/µL |
| C=CCOC(=O)Nc1ccc([Se]C#N)cc1 | 15 µM | 43.1 µM | 71.2 µM | 24.5 µM | 72.8 µM | 48.6 µM | 9.2 µM | 68.6 µM | 38.1 µM | 17.6 µM | 71.8 µM | 44.7 µM | 27 µM | 50.1 µM | 73.3 µM | 5 µM | 53.8 µM | 9.8 µM | 21.4 µM | 73.5 µM | TGI [7]: 47.4 µM |
| O=C(Nc1ccc([Se][Se]c2ccc(NC(=O)OCC3c4ccccc4-c4ccccc43)cc2)cc1)OCC1c2ccccc2-c2ccccc21 | 22.6 µM | 52.9 µM | 83.3 µM | 17.8 µM | 80.3 µM | 49 µM | 14.9 µM | 71.4 µM | 43.2 µM | 9.2 µM | 70.3 µM | 38.8 µM | 36.8 µM | 60.5 µM | 84.3 µM | 6.5 µM | 59.4 µM | 19.7 µM | 7.1 µM | 64.1 µM | TGI [7]: 27.9 µM; Activity [8]: 0.93 µg/µL |
| COc1cc([C@@H]2c3cc4c(cc3[C@@H](O[C@@H]3O[C@@H]5CO[C@@H](C)O[C@H]5[C@H](O)[C@H]3O)[C@H]3COC(=O)[C@H]23)OCO4)cc(OC)c1O [ETOPOSIDE] | 19.9 µM | > 100 µM | > 100 µM | 31.6 µM | – | > 100 µM | 1.6 µM | – | 50.5 µM | 0.6 µM | – | 4 µM | – | – | – | – | – | – | – | – | – |
| O=C(Nc1ccc([Se][Se]c2ccc(NC(=O)OCC3=Cc4ccccc4S3(=O)=O)cc2)cc1)OCC1=Cc2ccccc2S1(=O)=O | 3.2 µM | 5.7 µM | 8.2 µM | 3 µM | 7.8 µM | 5.4 µM | 2.3 µM | 7.5 µM | 4.9 µM | 3.8 µM | 7.9 µM | 5.8 µM | 4.4 µM | 6.3 µM | 8.2 µM | 2.6 µM | 7.5 µM | 5 µM | 3.5 µM | 7.9 µM | TGI [7]: 5.7 µM; Activity [8]: 5.78 µg/µL |
| O=C(Nc1ccc([Se][Se]c2ccc(NC(=O)OCc3ccc([N+](=O)[O-])cc3)cc2)cc1)OCc1ccc([N+](=O)[O-])cc1 | 20.6 µM | 52.8 µM | 85 µM | 16.7 µM | 75.9 µM | 46.3 µM | 8.6 µM | 68.1 µM | 36.5 µM | 6.4 µM | 69.2 µM | 27.1 µM | 31.8 µM | 55.6 µM | 79.4 µM | 6 µM | 56.5 µM | 13.8 µM | 6.3 µM | 61.6 µM | TGI [7]: 22.5 µM |
| COc1ccc(OC(=O)Nc2ccc([Se]C#N)cc2)cc1 | 22.4 µM | 48.2 µM | 74.1 µM | 13.6 µM | 69.6 µM | 41.5 µM | 13 µM | 70 µM | 41.5 µM | 7.5 µM | 71.6 µM | 44.6 µM | 23.7 µM | 48.5 µM | 73.3 µM | 4.5 µM | 59.6 µM | 19.2 µM | 25.2 µM | 71.6 µM | TGI [7]: 48.4 µM; Activity [8]: 2.58 µg/µL |
| O=C(Nc1ccc([Se][Se]c2ccc(NC(=O)Oc3ccc(Cl)cc3)cc2)cc1)Oc1ccc(Cl)cc1 | 12.4 µM | 46 µM | 79.6 µM | 9.9 µM | 76.9 µM | 43.4 µM | 10.8 µM | 76 µM | 43.4 µM | 1 µM | 82.6 µM | 28.1 µM | 28.6 µM | 60.8 µM | 93 µM | 2.5 µM | 52.6 µM | 8.9 µM | 0.1 µM | 64.7 µM | TGI [7]: 26.6 µM |
| Cc1ccc(OC(=O)Nc2ccc([Se]C#N)cc2)cc1 | 9.9 µM | 39.9 µM | 69.8 µM | 8.8 µM | 68.7 µM | 38.8 µM | 17.4 µM | 72 µM | 44.7 µM | 7.6 µM | 65.1 µM | 32.3 µM | 17.3 µM | 44.2 µM | 71.1 µM | 4.4 µM | 46.9 µM | 8.7 µM | 5.6 µM | 58.3 µM | TGI [7]: 15.3 µM |
